In article PMC10125367 (ACS Bio & Med Chem Au, 2022):

What was measured:
MDR1 (P-gp) = experiment: Permeability and efflux in MDR1-MDCK cell monolayer system; type: in vitro ADME; conditions: dog
MDR1-MDCK cell monolayer = experiment: as above; type: in vitro ADME; conditions: corrected for cell volume on donor side
MDR1 = experiment: as above; type: in vitro ADME; conditions: dog, MDCK-MDR1
KRAS(WT) [1] = target: T1, KRAS(WT) (Homo sapiens, UniProt P01116); experiment: Microscale thermophoresis; type: binding; conditions: Kd from MST, GDP-bound KRAS(WT)
KRAS(G12D) [2] = target: T2, KRAS(G12D) (Homo sapiens, UniProt P01116, G12D); experiment: Microscale thermophoresis; type: binding; conditions: Kd from MST, GDP-bound KRAS(G12D)
KRAS(G12C) = KRAS(G12C) (Homo sapiens, UniProt P01116, G12C); experiment: Microscale thermophoresis; type: binding
KRAS(Q61H) = KRAS(Q61H) (Homo sapiens, UniProt P01116, Q61H); experiment: Microscale thermophoresis; type: binding
GDP-KRAS(WT) = GDP-KRAS(WT) (Homo sapiens, UniProt P01116); experiment: Isothermal titration calorimetry; type: binding; conditions: Kd from ITC, GDP-bound KRAS(WT), 25 °C
GDP-KRAS(G12D) = GDP-KRAS(G12D) (Homo sapiens, UniProt P01116, G12D); experiment: Isothermal titration calorimetry; type: binding
GDP-KRAS(G12C) = GDP-KRAS(G12C) (Homo sapiens, UniProt P01116, G12C); experiment: Isothermal titration calorimetry; type: binding
GDP-KRAS(Q61H) = GDP-KRAS(Q61H) (Homo sapiens, UniProt P01116, Q61H); experiment: Isothermal titration calorimetry; type: binding
GDP-KRAS(G13D) = GDP-KRAS(G13D) (Homo sapiens, UniProt P01116, G13D); experiment: Isothermal titration calorimetry; type: binding
NRAS = NRAS (Homo sapiens, UniProt P01111); experiment: Thermal shift assay; type: binding; conditions: 50 μM compound
HRAS = HRAS (Homo sapiens, UniProt P01112); experiment: Thermal shift assay; type: binding; conditions: 50 μM compound
KRAS(WT) [3] = target: T1, KRAS(WT); experiment: Intrinsic fluorescence; type: binding; conditions: 0 to 50 µM ligand, 2 µM KRAS; qualitative
KRAS(G12D) [4] = target: T2, KRAS(G12D); experiment: Intrinsic fluorescence; type: binding; conditions: 0 to 50 µM ligand, 2 µM KRAS; qualitative
KRAS(WT) [5] = target: T1, KRAS(WT); experiment: Intrinsic GDP/GTP nucleotide exchange; type: biochemical
Outline: (§1)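 Recombinant KRAS(WT), BODIPY-GTP (BGTP) and, for SOS-mediated exchange, SOS are each at 0.5 μM. Buffer is 25 mM Tris Cl pH 7.5, 50 mM NaCl, 10 mM MgCl2, with test compound at 0–50 μM. Fluorescence rise on BGTP binding is normalised to the 60 s and KRAS-alone maximum values. Rates come from linear (intrinsic) or single-exponential (SOS) fits, and EC50 from fitting rate versus concentration.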

KRAS(WT) with SOS = KRAS(WT) with SOS (Homo sapiens, UniProt P01116); experiment: SOS-mediated GDP/GTP nucleotide exchange; type: biochemical
Outline: as §1

KRAS = KRAS (Homo sapiens, UniProt P01116); experiment: Intrinsic nucleotide release; type: biochemical; conditions: 50 µM ligand, 100 µM GTP
KRAS with SOS = KRAS with SOS (Homo sapiens, UniProt P01116); experiment: SOS-mediated nucleotide release; type: biochemical; conditions: 50 µM ligand, 100 µM GTP, 0.5 µM SOS
[6] = target: KRAS(G12D)-RafRBD interaction (Homo sapiens, UniProt P01116, G12D); experiment: RBD pull-down assay in BHK cell lysates; type: cell-based, baby hamster; conditions: lysates treated with 10 μM or more, 1 h
Outline: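 GTP-bound GFP-KRAS(G12D) and endogenous RAS were pulled down with GST-c-Raf RBD and detected by western blot, with total GFP-KRAS(G12D) and total RAS as loading controls. Signals were normalised to DMSO and averaged over three independent experiments, with unpaired Student's t test.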

[7] = test system: BHK cells expressing GFP-tagged KRAS(G12D); experiment: Cell signaling assay; type: cell-based, baby hamster
Outline: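 Whole-cell lysates were immunoblotted for phospho-c-Raf, phospho-ERK and phospho-AKT, with vinculin as loading control. Levels were quantified relative to DMSO, averaged from three independent experiments and compared by unpaired Student's t test.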

[8] = test system: cancer cells expressing various mutants of KRAS; experiment: Cell proliferation, summary; type: cell-based
Microsomal stability [9] = type: in vitro ADME; conditions: mouse, microsomes
Microsomal stability [10] = type: in vitro ADME; conditions: rat, microsomes
Microsomal stability [11] = type: in vitro ADME; conditions: human, microsomes
[12] = test system: MIAPaCa-2 xenograft tumor; experiment: MIAPaCa-2 subcutaneous xenograft tumor model; type: in vivo, mouse; conditions: 5 mg/kg IP
Outline: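 Nude mice received MIAPaCa-2 cells subcutaneously in the hind flank and were split after 3 days into groups of equal mean tumour volume (8 vehicle, 7 treated). Dosing was 5 mg/kg test compound in corn oil, or DMSO in corn oil, intraperitoneally 5 days/week. Caliper volumes, (length × width²)/2, were taken twice weekly and body weights weekly. Tumour lysates were blotted for p-ERK, total ERK and GAPDH.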

SOS = conditions: read-out: IC50 in vitro; inhibits SOS; ref 20 Kessler, et al.; cited from earlier work
Raf = conditions: read-out: IC50 in vitro; inhibits Raf; ref 20 Kessler, et al.; cited from earlier work
[13] = MDCK-MDR1, Papparent efflux ratio (ER)

NRAS, sequence (P01111 whole entry): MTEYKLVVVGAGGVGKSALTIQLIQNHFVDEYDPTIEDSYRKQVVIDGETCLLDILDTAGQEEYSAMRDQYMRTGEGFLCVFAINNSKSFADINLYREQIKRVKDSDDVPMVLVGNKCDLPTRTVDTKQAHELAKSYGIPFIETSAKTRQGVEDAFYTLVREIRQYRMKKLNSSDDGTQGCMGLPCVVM
HRAS, sequence (P01112 whole entry): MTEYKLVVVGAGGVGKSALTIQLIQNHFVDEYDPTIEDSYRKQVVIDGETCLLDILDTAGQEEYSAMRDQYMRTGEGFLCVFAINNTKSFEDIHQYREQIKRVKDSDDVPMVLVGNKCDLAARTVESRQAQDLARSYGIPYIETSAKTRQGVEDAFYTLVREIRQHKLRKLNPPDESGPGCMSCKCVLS

In the case of CC(C)CN(C[C@@H](O)[C@H](Cc1ccccc1)NC(=O)O[C@H]1CCOC1)S(=O)(=O)c1ccc(N)cc1 [amprenavir], the efflux ratio (MDR1 (P-gp); [13]) is reported as 10.3, the efflux ratio (MDR1 (P-gp); MDCK-MDR1, Pexact efflux ratio) is reported as 16.9 and the “Pexact, A > B” value (MDR1-MDCK cell monolayer) is reported as 1.436 ×10⁻⁶ cm/s. The “Pexact, B > A” value (MDR1-MDCK cell monolayer) was 24.325 ×10⁻⁶ cm/s, the Papp A→B (MDR1) was 1.65 ×10⁻⁶ cm/s and the Papp B→A (MDR1) was 17.1 ×10⁻⁶ cm/s.

Compound O=C(O)c1cc(NC(=O)C2CC2c2ccccc2)ccc1O (centres unmarked) [ACA-14, 2-hydroxy-5-{[(2-phenylcyclopropyl)carbonyl]amino} benzoic acid] has a Kd (KRAS(WT) [1]) of 4500 ± 1500 nM, a Kd (KRAS(G12D) [2]) of over 50000 nM and a Kd (KRAS(G12C)) of 340 ± 70 nM. For the same compound, the Kd (KRAS(Q61H)) was 20 ± 10 nM, the Kd (GDP-KRAS(WT)) was 1100 nM and the Kd (GDP-KRAS(G12D)) was 45900 nM. It also gave a Kd (GDP-KRAS(G12C)) of 11800 nM, a Kd (GDP-KRAS(Q61H)) of 1040 nM and a Kd (GDP-KRAS(G13D)) of 34100 nM. For the same compound, the “Change in melting temperature (Tm)” value (NRAS) was “no measurable change”, the “Change in melting temperature (Tm)” value (HRAS) was “no measurable change” and the “Change in intrinsic fluorescence of the compound on mixing with protein” value (KRAS(WT) [3]) was “concentration-dependent changes”. For the same compound, the “Change in intrinsic fluorescence of the compound on mixing with protein” value (KRAS(G12D) [4]) was “concentration-dependent changes”, the EC50 (KRAS(WT) [5]) was 3800 ± 600 nM and the EC50 (KRAS(WT) with SOS) was 2100 ± 400 nM. For the same compound, the “Effect on rate of intrinsic GDP release” value (KRAS) was “lack of effect”, the “Effect on rate of SOS-mediated GDP release” value (KRAS with SOS) was “lack of effect” and the “Level of GFP-tagged GTP-KRAS(G12D) pulled down by c-Raf RBD” value [6] was “significantly reduced”. For the same compound, the “Level of endogenous RAS pulled down by c-Raf RBD” value [6] was “significantly reduced”, the “Concentration required to inhibit MAPK signaling” value [7] was over 20 µM and the “Level of phosphorylated ERK (p-ERK)” value ([7]; 3 h, serum-starved) was “significantly reduced”. The “Level of phosphorylated c-Raf (p-cRaf)” value ([7]; 3 h, serum-starved) was “significantly reduced”, the p-AKT level ([7]; 3 h, serum-starved, concentration range tested) was “little effect” and the “Concentration required to inhibit proliferation” value [8] was over 20 µM. The efflux ratio (MDR1 (P-gp); [13]) was 0.65, the efflux ratio (MDR1 (P-gp); MDCK-MDR1, Pexact efflux ratio) was 0.72 and the “Pexact, A > B” value (MDR1-MDCK cell monolayer) was 5.355 ×10⁻⁶ cm/s. The “Pexact, B > A” value (MDR1-MDCK cell monolayer) was 3.833 ×10⁻⁶ cm/s, the Papp A→B (MDR1) was 5.42 ×10⁻⁶ cm/s and the Papp B→A (MDR1) was 3.51 ×10⁻⁶ cm/s. The Intrinsic clearance (Microsomal stability [9]) was under 0.3 mL/min/g, the half-life (Microsomal stability [9]) was over 3 h and the Intrinsic clearance (Microsomal stability [10]) was under 0.3 mL/min/g. It also gave a half-life (Microsomal stability [10]) of over 3 h, an Intrinsic clearance (Microsomal stability [11]) of under 0.3 mL/min/g and a half-life (Microsomal stability [11]) of over 3 h. For the same compound, the “Weight gain of treated mice” value ([12]; nude mice, 5 days per week) was “did not affect weight gain”, the Tumor growth ([12]; nude mice, 5 days per week, maintained until day 20) was “small but statistically significant reduction” and the “ERK activation within tumors (p-ERK western blot)” value ([12]; tumor lysates) was “small but significant reduction”.

For Cn1cnc(Cn2ccc3ccc(CNCc4[nH]c5ccccc5c4[C@H]4NC(=O)c5ccc(O)cc54)cc32)c1 [BI-2852], the IC50 (SOS) is given as 500 to 700 nM and the IC50 (Raf) is given as 500 to 700 nM.

With CC(C)NCC(O)COc1cccc2ccccc12 (centres unmarked) [propranolol] the efflux ratio (MDR1 (P-gp); [13]) was 0.48, the efflux ratio (MDR1 (P-gp); MDCK-MDR1, Pexact efflux ratio) was 0.52 and the “Pexact, A > B” value (MDR1-MDCK cell monolayer) was 39.979 ×10⁻⁶ cm/s. The “Pexact, B > A” value (MDR1-MDCK cell monolayer) was 20.715 ×10⁻⁶ cm/s, the Papp A→B (MDR1) was 31.2 ×10⁻⁶ cm/s and the Papp B→A (MDR1) was 15 ×10⁻⁶ cm/s.
